The values that follow come from ChEMBL document CHEMBL1134359, “Design, synthesis, and evaluation of a novel pyrrolobenzodiazepine DNA-interactive agent with highly efficient cross-linking ability and potent cytotoxicity” (J Med Chem, 2001).

The test system of test [1] is CH1. As to the kind of experiment: Inhibition of cell growth in human ovarian carcinoma cell line (CH1-cis-R,cisplatin resistant) using the 96 hour exposure sulforhodamine B (SRB) growth delay assay. Type of test: functional, cell-based. In a few lines: (§1)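 Cells seeded in growth medium and allowed to attach overnight, then given drug (20 mM DMSO stock diluted in medium) in quadruplicate wells at final 100 μM to 2.5 nM for 96 h at 37 °C. Fixed with 10% trichloroacetic acid on ice, stained 0.4% sulforhodamine B, dye solubilised in 10 mM Tris base, absorbance 540 nm; IC50 from concentration versus % absorbance against 8 untreated wells.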

For test [2], the system named is A2780. As to the kind of experiment: Inhibition of cell growth in human ovarian carcinoma cell line (A2780) using the 96 hour continuous exposure sulforhodamine B (SRB) growth delay assay. Type of test: functional, cell-based. The essentials:
(§2)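 Human ovarian lines seeded in 96-well plates and left to attach overnight. Compounds dissolved in DMSO (20 mM stock), diluted in medium, added to quadruplicate wells at final 2.5 nM–100 μM; continuous exposure 96 h at 37 °C. Cells fixed in 10% TCA, stained with 0.4% SRB, dye taken up in 10 mM Tris, A540 read. IC50 taken relative to 8 untreated wells.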

Test [3] deals with A2780. Kind of test: Inhibition of cell growth in human ovarian carcinoma cell line (A2780cisR,cisplatin-resistant)using the 96 hour continuous exposure sulforhodamine B (SRB) growth delay assay. Type of test: functional, cell-based. In a few lines:
as §1

The subject of test [4] is SK-OV-3. As to the kind of experiment: Inhibition of cell growth in human ovarian carcinoma cell line(SKOV-3) using the 96 hour continuous exposure sulforhodamine B (SRB) growth delay assay. Type of test: functional, cell-based. In a few lines: as §2
Test [5] has as its system CH1. As to the kind of experiment: Inhibition of cell growth in human ovarian carcinoma cell line (CH1) was determined using the 96 hour continuous exposure sulforhodamine B (SRB) growth delay assay. Format: functional, cell-based. The settings on record: CH1, 96 h. The essentials:
as §2

Test [6] deals with K562. As to the kind of experiment: Inhibition of cell growth by 50% in human leukemia cell line (K562) was determined using microculture tetrazolium (MTT) assay. Format: functional, cell-based. The essentials: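 K562 human leukaemia cells given drug for 1 h; growth then measured by MTT assay; IC50 is the dose giving 50% growth inhibition versus drug-free controls.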
Test [7] in a line: (§3) Ratio of IC50 against A2780cisR (cisplatin resistant) to the IC50 of parent. Type of test: functional.
Test [8] deals with CH1. Kind of test: Inhibition of cell growth in human ovarian carcinoma cell line (CH1-cis-R,cisplatin resistant) using the 96 hour continuous exposure sulforhodamine B (SRB) growth delay assay. The settings on record: CH1cisR. Type of test: functional, cell-based. The essentials:
as §2

Test [9] has as its system Nucleic Acid. As to the kind of experiment: The concentration of compound required for 50% cross linking of plasmid pBR322 DNA was investigated using an assay involving linear double stranded DNA. Type of test: functional. The essentials:
(§4)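 pBR322 cut with HindIII, dephosphorylated, then 5'-end-labelled with [γ-32P]ATP by T4 kinase; about 10 ng per reaction. Drug at 0.001–10 μM in 25 mM triethanolamine/1 mM EDTA, pH 7.2, 37 °C, 2 h. Stopped, then ethanol-precipitated; strands separated in 30% DMSO at 90 °C for 2 min; run on neutral 0.8% agarose. Autoradiograph read by laser densitometry; XL50 is the dose giving 50% double-stranded (cross-linked) DNA.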

Test [10] is described as follows: (§5) Ratio of IC50 against human ovarian carcinoma cell line (CH1)cisR (cisplatin resistant) to the IC50 of parent. Type of test: functional.
Test [11] deals with Nucleic Acid. As to the kind of experiment: Concentration of compound required for 50% cross linking of plasmid pBR322 DNA was investigated using an assay involving linear double stranded DNA. Format: functional. In a few lines:
as §4

The test system of test [12] is A2780. As to the kind of experiment: Growth inhibition in human ovarian carcinoma cell line (A2780cisR,cisplatin-resistant) using the 96 hour exposure sulforhodamine B (SRB) growth delay assay. Type of test: functional, cell-based. Conditions: A2780, 96 h. In a few lines: as §2
The test system of test [13] is A2780cisR. The description is as §3. Format: functional.
Test [14] deals with carcinoma cell line. The description is as §5. Type of test: functional.

As usually defined, the IC50 is the point on the concentration scale where inhibition reaches its midpoint. A higher IC50 goes with lower potency. With CISPLATIN [listing 1 of 2 here], the IC50 was 1100 nM in [1], 265 nM in test [2] (a2780), 8400 nM in test [3] and 10500 nM in test [4] (sk-ov-3).
For the compound `C=C1C[C@H]2C=Nc3cc(OCCCOc4cc5c(cc4OC)C(=O)N4CC(=C)C[C@H]4C=N5)c(OC)cc3C(=O)N2C1` [SJG-136], the IC50 amounted to 0.12 nM in test [5]; 42.5 nM in [6]; 0.6 nM in [8]; 9.1 nM in test [4] (Homo sapiens, SK-OV-3, 96 h). Also, the Ratio in test [7] was 1.1; in test [10], 5. Also, the XL50 in test [9] turned out to be 0.045 µM.
`N[C@@H](Cc1ccc(N(CCCl)CCCl)cc1)C(=O)O` displayed an XL50 in test [11] of 20 µM.
With `C=C1C[C@H]2C(=O)Nc3cc(OCCCOc4cc5c(cc4OC)C(=O)N4CC(=C)C[C@H]4C(=O)N5)c(OC)cc3C(=O)N2C1`, the IC50 in test [5] came out at 570 nM; in test [2] (Homo sapiens, A2780, 96 h) it was 2500 nM; in test [8], 2900 nM; in test [12] it was 11000 nM; in test [4] (Homo sapiens, SK-OV-3, 96 h) it was 28000 nM. The Ratio in test [7] came out at 4.4; in [10], 3.5.
Regarding `COc1cc2c(cc1OCCCOc1cc3c(cc1OC)C(=O)N1CCC[C@H]1C=N3)N=C[C@@H]1CCCN1C2=O` [DSB-120], the IC50 in test [6] was determined as 250 nM; in [8], 22 nM. Also, the results for the Ratio in test [7] and in test [10] were 29.2 and 0.7, respectively. The XL50 in [9] is 0.055 µM.
As for CISPLATIN [listing 2 of 2 here], the Ratio in [13] came to 32; in [14], 6.1.
